Values after ≈ are worked out from the molar mass of the structure shown.
Assays:
Moraxella catarrhalis = test: Antibacterial activity against Moraxella catarrhalis ATCC 25238 by CLSI method; assay type: functional
Method in brief: (§1)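 Broth microdilution MIC in liquid medium following CLSI methods, with ATCC strains. Each run was accepted only if comparator antibiotics fell within their recommended quality-control ranges for the appropriate ATCC strain.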

Enterococcus faecalis = test: Antibacterial activity against Enterococcus faecalis ATCC 29212 by CLSI method; assay type: functional; method in brief: as §1
[1] = test system: Staphylococcus epidermidis; test: Antibacterial activity against Staphylococcus epidermidis ATCC 12228 by CLSI method; assay type: functional; method in brief: as §1
Streptococcus pneumoniae = test: Antibacterial activity against Streptococcus pneumoniae ATCC 10015 by CLSI method; assay type: functional; method in brief: as §1
Staphylococcus aureus [2] = test: Antibacterial activity against Staphylococcus aureus ATCC 29213 by CLSI method in presence of human 50% serum; assay type: functional; method in brief: as §1
[3] = Inhibition of Staphylococcus aureus DNA topoisomerase-4 C2E2 using pBR322 plasmid DNA as substrate by coupled enzyme reaction assay
Rattus norvegicus [4] = species: Rattus norvegicus; test: Drug metabolism in rat assessed as reactive metabolites as rat liver protein binding per mg of protein at 100 uCi for 6 days measured on day 7; assay type: ADME, organism-based; conditions: in vivo, 144 h
Method in brief: (§2)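 Male rats were dosed with unlabeled compound at 90 mg/kg for 6 or 13 days, then given 100 μCi ¹⁴C-labeled compound on day 7 or 14 and killed 4 h later. Liver S9 (9000g) was washed with acetonitrile until free of unbound label and the pellet dissolved in 1 N NaOH at 60 °C. Radioactivity was counted by scintillation, normalized to Bradford protein, and expressed as pmol/mg.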

Rattus norvegicus [5] = species: Rattus norvegicus; test: Drug metabolism in rat assessed as reactive metabolites as rat liver protein binding per mg of protein at 100 uCi for 13 days measured on day 14; assay type: ADME, organism-based; conditions: in vivo, 312 h; method in brief: as §2
Haemophilus influenzae = test: Antibacterial activity against Haemophilus influenzae ATCC 49247 by CLSI method; assay type: functional; method in brief: as §1
Staphylococcus aureus [6] = test: Antibacterial activity against Staphylococcus aureus ATCC 29213 by CLSI method; assay type: functional; method in brief: as §1
Enterococcus faecium = test: Antibacterial activity against Enterococcus faecium ATCC 49624 by CLSI method; assay type: functional; method in brief: as §1
DNA gyrase = DNA gyrase (Escherichia coli, UniProt P0AES4+P0AES6); test: Inhibition of […] Escherichia coli DNA gyrase A2B2 using pBR322 plasmid DNA as substrate by coupled enzyme reaction assay; assay type: protein-complex assay
Plasma = test: Drug metabolism in rat assessed as metabolites in plasma at 30 mg/kg, po; assay type: ADME, organism-based; set-up: dose 30 mg/kg, route oral; conditions: in vivo
Cytochrome P450 2C8 = molecular target: T1, Cytochrome P450 2C8 (Homo sapiens, UniProt P10632); test: Drug metabolism in recombinant CYP2C8 (unknown origin) at 1 uM after 30 mins; assay type: ADME; conditions: recombinant enzyme, 0.5 h
T1 sequence (P10632 whole entry): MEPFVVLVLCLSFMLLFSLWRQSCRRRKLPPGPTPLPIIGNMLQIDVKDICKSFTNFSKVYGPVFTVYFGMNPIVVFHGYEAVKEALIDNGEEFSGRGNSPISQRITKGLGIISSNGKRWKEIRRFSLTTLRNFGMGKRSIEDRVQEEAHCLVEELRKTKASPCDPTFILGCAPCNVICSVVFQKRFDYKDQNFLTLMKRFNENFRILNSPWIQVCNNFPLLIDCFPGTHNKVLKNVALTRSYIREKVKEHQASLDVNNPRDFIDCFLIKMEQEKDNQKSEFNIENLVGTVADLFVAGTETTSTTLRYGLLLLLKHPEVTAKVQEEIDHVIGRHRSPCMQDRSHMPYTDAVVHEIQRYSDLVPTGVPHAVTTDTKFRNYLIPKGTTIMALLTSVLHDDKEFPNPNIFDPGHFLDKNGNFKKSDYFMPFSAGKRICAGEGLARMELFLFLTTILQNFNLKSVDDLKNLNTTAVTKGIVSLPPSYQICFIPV
Method in brief: (§3)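 Parent at 1 and 10 μM was incubated with individual recombinant CYP supersomes, with and without NADPH, for 0, 15 and 30 min. Formation of the imine metabolite was quantified by LC-MS/MS.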

[7] = Drug metabolism in rat assessed as metabolites in feces at 30 mg/kg, po; assay type: ADME, organism-based; set-up: dose 30 mg/kg, route oral; conditions: in vivo
[8] = Drug metabolism in rat assessed as metabolites in bile at 30 mg/kg, po; assay type: ADME, organism-based; set-up: dose 30 mg/kg, route oral; conditions: in vivo
Cytochrome P450 2B6 = molecular target: T2, Cytochrome P450 2B6 (Homo sapiens, UniProt P20813); test: Drug metabolism in recombinant CYP2B6 (unknown origin) at 1 uM after 30 mins; assay type: ADME; conditions: recombinant enzyme, 0.5 h; method in brief: as §3
T2 sequence (P20813 whole entry): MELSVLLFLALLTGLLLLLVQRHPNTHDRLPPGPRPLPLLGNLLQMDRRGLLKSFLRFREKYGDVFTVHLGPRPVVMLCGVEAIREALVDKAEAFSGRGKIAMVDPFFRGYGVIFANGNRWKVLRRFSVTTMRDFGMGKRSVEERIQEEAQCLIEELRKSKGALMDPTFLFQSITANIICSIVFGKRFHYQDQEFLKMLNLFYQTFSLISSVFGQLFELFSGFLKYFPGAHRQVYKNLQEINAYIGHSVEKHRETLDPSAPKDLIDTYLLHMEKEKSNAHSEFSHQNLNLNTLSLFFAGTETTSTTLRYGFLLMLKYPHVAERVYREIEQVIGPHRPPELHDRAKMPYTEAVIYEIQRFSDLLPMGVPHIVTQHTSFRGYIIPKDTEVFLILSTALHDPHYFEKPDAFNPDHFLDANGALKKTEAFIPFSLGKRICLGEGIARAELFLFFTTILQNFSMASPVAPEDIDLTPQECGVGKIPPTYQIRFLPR

Cytochrome P450 2C19 = Cytochrome P450 2C19 (Homo sapiens, UniProt P33261); test: Drug metabolism in recombinant CYP2C19 (unknown origin) at 1 uM after 30 mins; assay type: ADME; conditions: recombinant enzyme, 0.5 h; method in brief: as §3
[9] = Drug metabolism in rat assessed as metabolites in urine at 30 mg/kg, po; assay type: ADME, organism-based; set-up: dose 30 mg/kg, route oral; conditions: in vivo
Cytochrome P450 2C9 = Cytochrome P450 2C9 (Homo sapiens, UniProt P11712); test: Drug metabolism in recombinant CYP2C9 (unknown origin) at 1 uM after 30 mins; assay type: ADME; conditions: recombinant enzyme, 0.5 h; method in brief: as §3
Staphylococcus aureus [10] = test: Antibacterial activity against methicillin-susceptible Staphylococcus aureus ATCC 29213 infected in mouse thigh assessed reduction in colony forming unit at 25 mg/kg, po bid after 72 hrs; assay type: functional
Liver microsome [11] = test: Drug metabolism in human liver microsomes assessed as compound formation treated with 30 uM 1-Ethyl-3-(5-(5-fluoropyridin-3-yl)-7-(pyrimidin-2-yl)-1H-benzo-[d]imidazol-2-yl)urea for 1 hr; assay type: ADME
[12] = Drug metabolism in human liver S9 fractions assessed as compound formation treated with 30 uM 1-Ethyl-3-(5-(5-fluoropyridin-3-yl)-7-(pyrimidin-2-yl)-1H-benzo-[d]imidazol-2-yl)urea for 1 hr; assay type: ADME, subcellular, Liver S9 fraction; conditions: s9, 1 h
Liver microsome [13] = test: Drug metabolism in rat liver microsomes assessed as compound formation treated with 30 uM 1-Ethyl-3-(5-(5-fluoropyridin-3-yl)-7-(pyrimidin-2-yl)-1H-benzo-[d]imidazol-2-yl)urea for 1 hr; assay type: ADME
[14] = Drug metabolism in monkey liver microsomes assessed as compound formation treated with 30 uM 1-Ethyl-3-(5-(5-fluoropyridin-3-yl)-7-(pyrimidin-2-yl)-1H-benzo-[d]imidazol-2-yl)urea for 1 hr; assay type: ADME, Macaca mulatta; conditions: rhesus monkey
Cytochrome P450 2D6 = Cytochrome P450 2D6 (Homo sapiens, UniProt P10635); test: Drug metabolism in recombinant CYP2D6 (unknown origin) assessed as compound formation treated with 10 uM 1-Ethyl-3-(5-(5-fluoropyridin-3-yl)-7-(pyrimidin-2-yl)-1H-benzo-[d]imidazol-2-yl)urea for 30 mins; conditions: recombinant enzyme, 0.5 h
Cytochrome P450 3A4 = Cytochrome P450 3A4 (Homo sapiens, UniProt P08684); test: Drug metabolism in recombinant CYP3A4 (unknown origin) assessed as compound formation treated with 1 uM 1-Ethyl-3-(5-(5-fluoropyridin-3-yl)-7-(pyrimidin-2-yl)-1H-benzo-[d]imidazol-2-yl)urea for 30 mins; assay type: ADME; conditions: recombinant enzyme, 0.5 h, in the assay text read “10 uM” for “1 uM”; method in brief: as §3
Cytochrome P450 1A2 = molecular target: T3, Cytochrome P450 1A2 (Homo sapiens, UniProt P05177); test: Drug metabolism in recombinant CYP1A2 (unknown origin) assessed as compound formation treated with 10 uM 1-Ethyl-3-(5-(5-fluoropyridin-3-yl)-7-(pyrimidin-2-yl)-1H-benzo-[d]imidazol-2-yl)urea for 30 mins; conditions: recombinant enzyme, 0.5 h
T3 sequence (P05177 whole entry): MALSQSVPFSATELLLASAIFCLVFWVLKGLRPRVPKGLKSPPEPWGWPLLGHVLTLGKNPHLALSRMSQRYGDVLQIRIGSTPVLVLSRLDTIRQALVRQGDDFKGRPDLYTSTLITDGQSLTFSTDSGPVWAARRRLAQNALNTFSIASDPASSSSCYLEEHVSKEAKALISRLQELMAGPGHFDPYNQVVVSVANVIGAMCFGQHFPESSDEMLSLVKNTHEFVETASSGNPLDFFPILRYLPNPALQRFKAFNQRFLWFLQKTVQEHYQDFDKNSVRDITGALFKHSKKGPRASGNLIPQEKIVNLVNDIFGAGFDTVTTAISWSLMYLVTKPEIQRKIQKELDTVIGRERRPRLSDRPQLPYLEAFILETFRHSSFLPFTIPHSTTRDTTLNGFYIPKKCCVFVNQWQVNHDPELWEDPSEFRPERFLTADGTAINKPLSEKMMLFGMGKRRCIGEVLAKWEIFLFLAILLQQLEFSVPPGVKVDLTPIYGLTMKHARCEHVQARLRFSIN

Sequence of Cytochrome P450 2C19 (P33261 whole entry): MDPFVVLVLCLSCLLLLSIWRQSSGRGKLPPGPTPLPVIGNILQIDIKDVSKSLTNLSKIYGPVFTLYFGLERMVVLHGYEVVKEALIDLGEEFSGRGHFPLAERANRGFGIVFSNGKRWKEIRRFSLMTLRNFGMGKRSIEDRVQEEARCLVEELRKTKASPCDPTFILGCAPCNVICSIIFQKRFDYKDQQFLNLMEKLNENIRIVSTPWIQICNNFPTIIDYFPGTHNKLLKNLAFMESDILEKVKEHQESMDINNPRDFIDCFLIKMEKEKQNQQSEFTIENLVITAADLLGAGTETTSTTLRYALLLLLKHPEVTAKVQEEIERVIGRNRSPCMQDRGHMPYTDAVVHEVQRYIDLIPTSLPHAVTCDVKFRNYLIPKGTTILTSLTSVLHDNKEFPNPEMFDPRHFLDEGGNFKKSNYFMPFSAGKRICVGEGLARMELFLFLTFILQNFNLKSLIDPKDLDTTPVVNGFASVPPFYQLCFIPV
Sequence of Cytochrome P450 2C9 (P11712 whole entry): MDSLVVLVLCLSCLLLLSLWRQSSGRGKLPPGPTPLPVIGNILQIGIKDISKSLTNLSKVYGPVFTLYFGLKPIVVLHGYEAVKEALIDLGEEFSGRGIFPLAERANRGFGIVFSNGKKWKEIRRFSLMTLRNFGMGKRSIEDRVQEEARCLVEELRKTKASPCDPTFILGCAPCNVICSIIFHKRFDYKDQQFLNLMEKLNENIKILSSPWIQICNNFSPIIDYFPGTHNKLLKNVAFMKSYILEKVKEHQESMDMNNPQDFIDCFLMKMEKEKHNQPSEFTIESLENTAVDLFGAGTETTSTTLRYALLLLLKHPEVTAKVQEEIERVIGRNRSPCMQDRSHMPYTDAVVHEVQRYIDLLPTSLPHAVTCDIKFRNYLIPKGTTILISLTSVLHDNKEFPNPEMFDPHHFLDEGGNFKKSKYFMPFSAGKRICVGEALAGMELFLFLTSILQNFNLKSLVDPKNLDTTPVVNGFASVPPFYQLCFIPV
Sequence of Cytochrome P450 2D6 (P10635 whole entry): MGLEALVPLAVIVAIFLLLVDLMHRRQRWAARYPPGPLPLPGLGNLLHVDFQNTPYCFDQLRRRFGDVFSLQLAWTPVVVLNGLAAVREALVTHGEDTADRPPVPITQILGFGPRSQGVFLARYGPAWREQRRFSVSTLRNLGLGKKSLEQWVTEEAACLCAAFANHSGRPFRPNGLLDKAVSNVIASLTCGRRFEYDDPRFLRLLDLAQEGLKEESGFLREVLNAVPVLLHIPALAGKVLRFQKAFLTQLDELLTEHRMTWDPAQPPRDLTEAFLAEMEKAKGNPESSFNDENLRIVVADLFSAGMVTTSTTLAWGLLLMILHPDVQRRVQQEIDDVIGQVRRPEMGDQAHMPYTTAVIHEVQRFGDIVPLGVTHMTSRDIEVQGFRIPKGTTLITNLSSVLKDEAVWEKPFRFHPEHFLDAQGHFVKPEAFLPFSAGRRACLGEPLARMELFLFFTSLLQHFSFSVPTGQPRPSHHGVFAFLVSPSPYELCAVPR
Sequence of Cytochrome P450 3A4 (P08684 whole entry): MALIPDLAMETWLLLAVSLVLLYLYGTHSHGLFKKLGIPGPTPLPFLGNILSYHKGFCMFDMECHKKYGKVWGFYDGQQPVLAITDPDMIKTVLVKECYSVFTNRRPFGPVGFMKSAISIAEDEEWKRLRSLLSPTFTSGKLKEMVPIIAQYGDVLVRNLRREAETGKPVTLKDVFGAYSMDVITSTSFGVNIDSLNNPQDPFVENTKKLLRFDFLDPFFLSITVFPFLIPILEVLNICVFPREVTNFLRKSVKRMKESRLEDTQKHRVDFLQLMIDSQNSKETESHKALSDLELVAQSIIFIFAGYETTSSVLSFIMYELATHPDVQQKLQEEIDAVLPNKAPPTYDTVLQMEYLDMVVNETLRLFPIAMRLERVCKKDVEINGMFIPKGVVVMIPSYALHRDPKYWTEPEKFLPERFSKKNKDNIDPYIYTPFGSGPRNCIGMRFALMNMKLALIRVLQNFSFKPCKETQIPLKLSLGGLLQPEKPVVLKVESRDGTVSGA

Row | Structure (SMILES) | MIC (Enterococcus faecalis) | MIC (Streptococcus pneumoniae) | MIC (Staphylococcus aureus [2]) | MIC (Haemophilus influenzae) | MIC (Staphylococcus aureus [6]) | Ki (DNA gyrase) | Drug metabolism (Liver microsome [11]) | Drug metabolism [12] | Drug metabolism (Liver microsome [13]) | Drug metabolism [14] | Ki [3] | other results
1 | CCNC(=O)Nc1nc2cc(-c3cnc(C(C)(C)O)nc3)c(F)c([C@H]3CCCO3)c2[nH]1 | 0.032 µg/mL (≈ 0.0747 µM) | ≤ 0.008 µg/mL | 0.25 µg/mL | 0.5 µg/mL (≈ 1.17 µM) | 0.032 µg/mL (≈ 0.0747 µM) |  |  |  |  |  | 9 nM | MIC (Moraxella catarrhalis): ≤ 0.016 µg/mL; MIC [1]: ≤ 0.008 µg/mL; Drug metabolism (Rattus norvegicus [4]): < 5 pmol; Drug metabolism (Rattus norvegicus [5]): < 5 pmol; MIC (Enterococcus faecium): 0.125 µg/mL (≈ 0.292 µM)
2 | CCNC(=O)Nc1nc2cc(-c3cnc(C(C)(C)O)nc3)cc(-c3ncccc3F)c2[nH]1 | 0.032 µg/mL (≈ 0.0735 µM) | ≤ 0.008 µg/mL | 0.25 µg/mL | 1 µg/mL (≈ 2.3 µM) | 0.031 µg/mL (≈ 0.0712 µM) | < 4 nM |  |  |  |  | < 6 nM | 
3 | CC1NC(=O)Nc2nc3c(-c4ncccn4)cc(-c4cncc(F)c4)cc3n21 (centres undefined) |  |  |  |  |  |  | metabolite_detected | metabolite_detected | metabolite_detected | metabolite_detected |  | Drug metabolism (Cytochrome P450 2D6): metabolite_detected; Drug metabolism (Cytochrome P450 3A4): metabolite_detected; Drug metabolism (Cytochrome P450 1A2): metabolite_detected

Second part, led by results:

Row | MIC (Enterococcus faecalis) | MIC (Streptococcus pneumoniae) | MIC (Staphylococcus aureus [2]) | MIC (Haemophilus influenzae) | MIC (Staphylococcus aureus [6]) | Ki (DNA gyrase) | Drug metabolism (Liver microsome [11]) | Drug metabolism [12] | Drug metabolism (Liver microsome [13]) | Drug metabolism [14] | Structure (SMILES) | Ki [3] | other results
4 | < 0.008 µg/mL | ≤ 0.008 µg/mL | 0.25 µg/mL | 1 µg/mL (≈ 2.65 µM) | 0.016 µg/mL (≈ 0.0424 µM) | 5 nM |  |  |  |  | CCNC(=O)Nc1nc2cc(-c3cncc(F)c3)cc(-c3ncccn3)c2[nH]1 | < 6 nM | Drug metabolism (Plasma): metabolite_notdetected; Drug metabolism (Cytochrome P450 2C8): metabolite_notdetected; Drug metabolism [7]: metabolite_notdetected; Drug metabolism [8]: metabolite_notdetected; Drug metabolism (Cytochrome P450 2B6): metabolite_notdetected; Drug metabolism (Cytochrome P450 2C19): metabolite_notdetected; Drug metabolism [9]: metabolite_notdetected; Drug metabolism (Cytochrome P450 2C9): metabolite_notdetected; log10cfu (Staphylococcus aureus [10]): >4
5 |  |  |  |  |  |  | metabolite_detected | metabolite_detected | metabolite_detected | metabolite_detected | C=CNC(=O)Nc1nc2cc(-c3cncc(F)c3)cc(-c3ncccn3)c2[nH]1 |  | 
6 |  |  |  |  |  |  | metabolite_detected | metabolite_detected | metabolite_detected | metabolite_detected | O=C(Nc1nc2cc(-c3cncc(F)c3)cc(-c3ncccn3)c2[nH]1)NC1CO1 (centres undefined) |  | 
